In paper PMC7686291 (Psychopharmacology, 2020):
Where a name gives a salt, the structure may show the parent alone.

Tests used:
[1] = system: human transporters (DAT, SERT); conditions: cited from earlier work; for DAT/SERT ratio in transfected cells: ref Luethi et al. 2019; for DAT/SERT ratio from uptake inhibition potencies: transfected HEK cells, human transporters, ref Rickli et al. 2015
[2] = target: serotonin transporters (SERT) (Rattus norvegicus, UniProt P31652); experiment: Transporter release assay, [3H]5-HT via SERT, rat brain synaptosomes; format: biochemical; conditions: for Emax: read-out: SERT release %Emax; for SERT release %Emax: % of maximal release defined with 100 μM tyramine
Sequence of serotonin transporters (SERT) (P31652 whole entry): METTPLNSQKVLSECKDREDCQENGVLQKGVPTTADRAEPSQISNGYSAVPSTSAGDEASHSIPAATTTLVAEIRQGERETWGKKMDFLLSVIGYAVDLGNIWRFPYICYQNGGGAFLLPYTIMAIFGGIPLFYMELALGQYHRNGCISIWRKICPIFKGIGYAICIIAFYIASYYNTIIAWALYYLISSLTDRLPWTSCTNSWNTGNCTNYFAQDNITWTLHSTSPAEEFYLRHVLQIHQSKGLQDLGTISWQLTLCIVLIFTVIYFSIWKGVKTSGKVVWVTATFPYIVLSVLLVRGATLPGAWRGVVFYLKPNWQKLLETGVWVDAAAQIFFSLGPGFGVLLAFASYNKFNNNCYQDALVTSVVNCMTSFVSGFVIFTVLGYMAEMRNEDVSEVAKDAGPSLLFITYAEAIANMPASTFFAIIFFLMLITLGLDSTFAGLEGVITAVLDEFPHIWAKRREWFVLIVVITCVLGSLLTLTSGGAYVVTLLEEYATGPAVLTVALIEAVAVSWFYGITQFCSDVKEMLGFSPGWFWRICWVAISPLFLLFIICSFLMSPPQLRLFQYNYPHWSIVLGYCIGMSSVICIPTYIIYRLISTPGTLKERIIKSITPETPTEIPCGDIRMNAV
Outline: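 Synaptosomes from whole brain minus striatum and cerebellum of male Sprague-Dawley rats, made in 10% sucrose with 1 μM reserpine plus 100 nM GBR12935 and nomifensine. Preloaded 1 h to steady state with 5 nM [3H]5-HT in Krebs-phosphate buffer, then incubated 5 min with test compound at various concentrations. Stopped by vacuum filtration; retained label counted by scintillation. EC50 from non-linear regression; efficacy as % of release by 100 μM tyramine.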

[3] = system: extracellular 5-HT in nucleus accumbens; experiment: In vivo microdialysis in nucleus accumbens, dialysate 5-HT; design: species or system rat; conditions: male rats
Outline: (§1)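 Male Sprague-Dawley rats (300–400 g) were fitted with a jugular catheter and a nucleus accumbens guide cannula under pentobarbital (60 mg/kg i.p.), with ≥1 week recovery. Probes (2×0.5 mm) were perfused with Ringers' at 0.6 μL/min overnight. 20-min dialysates were assayed by microbore HPLC-ECD. After three stable baselines: i.v. dose at time zero, threefold higher dose at 60 min. Saline 1 mL/kg controls; n = 7/group; % baseline; dose × time ANOVA, Bonferroni.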

[4] = target: dopamine transporters (DAT) (Rattus norvegicus, UniProt P23977); experiment: Transporter release assay, [3H]MPP+ via DAT, rat brain synaptosomes; format: biochemical; conditions: for Emax: read-out: DAT release %Emax; for Times more potent than MDA at DAT release / Times more potent than MDMA at DAT release: ratio of EC50 values, synaptosomes; for DAT release %Emax: % of maximal release defined with 10 μM tyramine
Sequence of dopamine transporters (DAT) (P23977 whole entry): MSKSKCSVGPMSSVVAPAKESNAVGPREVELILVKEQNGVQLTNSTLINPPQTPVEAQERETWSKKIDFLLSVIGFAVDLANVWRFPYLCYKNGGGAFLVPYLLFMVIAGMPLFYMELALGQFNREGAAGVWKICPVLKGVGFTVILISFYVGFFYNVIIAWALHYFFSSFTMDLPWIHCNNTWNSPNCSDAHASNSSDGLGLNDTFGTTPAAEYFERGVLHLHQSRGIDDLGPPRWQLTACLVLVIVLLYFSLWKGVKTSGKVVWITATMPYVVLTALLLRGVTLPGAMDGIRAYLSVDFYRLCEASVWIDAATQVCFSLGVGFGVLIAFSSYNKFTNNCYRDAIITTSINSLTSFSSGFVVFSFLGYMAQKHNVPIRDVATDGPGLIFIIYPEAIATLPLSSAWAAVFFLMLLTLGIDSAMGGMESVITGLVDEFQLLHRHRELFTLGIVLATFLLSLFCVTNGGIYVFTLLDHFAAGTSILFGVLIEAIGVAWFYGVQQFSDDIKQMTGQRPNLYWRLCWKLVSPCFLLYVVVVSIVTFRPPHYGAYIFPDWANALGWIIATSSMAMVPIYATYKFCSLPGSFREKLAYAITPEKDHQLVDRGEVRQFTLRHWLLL
Outline: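 Striatal synaptosomes from male Sprague-Dawley rats, prepared in 10% sucrose containing 1 μM reserpine; no unlabeled blockers added. Loaded 1 h to steady state with 9 nM [3H]MPP+ in Krebs-phosphate buffer; test compound at various concentrations added for 30 min. Ended by rapid vacuum filtration and scintillation counting of filter-bound radioactivity. EC50 by non-linear regression; efficacy relative to maximal release by 10 μM tyramine.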

conscious male rats = experiment: Horizontal ambulation; format: in vivo, rat; conditions: for Duration of behavioral activation (forward ambulation) post-injection: i.v.
Outline: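 Conscious, tethered male Sprague-Dawley rats (300–400 g) with jugular catheters were placed overnight in photobeam arenas during accumbens microdialysis. Horizontal-plane movement was counted in 20-min bins over 120 min. Two i.v. injections: first dose at time zero, threefold higher dose 60 min later. Saline (1 mL/kg) controls; n = 7/group. Data normalized to three preinjection bins; dose × time ANOVA versus saline with Bonferroni tests.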

[5] = target: norepinephrine transporters (NET) (Rattus norvegicus, UniProt Q63380); experiment: Transporter release assay, [3H]MPP+ via NET, rat brain synaptosomes; format: biochemical; conditions: for Emax: read-out: NET release %Emax; for Times more potent than MDA at NET release / Times more potent than MDMA at NET release: ratio of EC50 values, synaptosomes; for NET release %Emax: % of maximal release defined with 10 μM tyramine
Sequence of norepinephrine transporters (NET) (Q63380 1-617): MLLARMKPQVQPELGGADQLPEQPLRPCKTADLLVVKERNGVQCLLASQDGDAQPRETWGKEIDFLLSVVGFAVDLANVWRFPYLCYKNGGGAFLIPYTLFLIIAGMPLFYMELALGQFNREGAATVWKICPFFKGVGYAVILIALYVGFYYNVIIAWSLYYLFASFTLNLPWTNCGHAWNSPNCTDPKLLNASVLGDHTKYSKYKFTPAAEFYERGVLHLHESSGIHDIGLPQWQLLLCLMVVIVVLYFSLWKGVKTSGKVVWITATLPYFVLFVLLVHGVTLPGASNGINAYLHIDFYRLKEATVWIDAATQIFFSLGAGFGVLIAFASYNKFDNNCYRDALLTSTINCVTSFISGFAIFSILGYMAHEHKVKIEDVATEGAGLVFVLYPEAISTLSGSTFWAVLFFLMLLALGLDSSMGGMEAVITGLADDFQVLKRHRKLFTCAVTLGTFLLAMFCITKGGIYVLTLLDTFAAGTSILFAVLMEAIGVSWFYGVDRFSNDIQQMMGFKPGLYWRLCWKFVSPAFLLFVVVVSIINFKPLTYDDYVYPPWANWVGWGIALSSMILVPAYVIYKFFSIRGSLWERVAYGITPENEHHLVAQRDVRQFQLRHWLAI
Outline: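 Male Sprague-Dawley rat whole brain minus striatum and cerebellum gave synaptosomes in 10% sucrose with 1 μM reserpine, 100 nM GBR12935 and citalopram. After 1 h preloading with 9 nM [3H]MPP+ in Krebs-phosphate buffer, incubated 30 min with varied test compound concentrations. Filtration, then scintillation counting of retained radioactivity. EC50 from non-linear regression; efficacy as % of 10 μM tyramine release.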

[6] = system: dialysate 5-HT in corpus striatum; conditions: ref Fuwa et al. 2016, cited from earlier work
mice = conditions: ref Dolan et al. (2017), cited from earlier work
[7] = system: dialysate dopamine in corpus striatum; conditions: oral 0.08 mmol/kg (~17 mg/kg), male CD-1 mice, ref Fuwa et al. 2016; cited from earlier work
[8] = system: extracellular dopamine in nucleus accumbens; experiment: In vivo microdialysis in nucleus accumbens, dialysate dopamine; design: species or system rat; conditions: male rats; for Peak increase of dialysate dopamine above baseline: 1.0 mg/kg i.v. given 60 min after 0.3 mg/kg
Outline: as §1

rats = rats trained with MDMA 1.5 mg/kg i.p., ref Dolan et al. (2017), cited from earlier work
[9] = 3 mg/kg i.v. given 60 min after 1 mg/kg
[10] = ratio of EC50 values, synaptosomes
[11] = 1.0 mg/kg i.v. given 60 min after 0.3 mg/kg

Row | SMILES | DAT/SERT ratio in transfected cells [1] | EC50 [2] [nM] | Emax [2] [%] | EC50 [4] [nM] | Emax [4] [%] | Duration of behavioral activation (forward ambulation) post-injection (conscious male rats) | EC50 [5] [nM] | Emax [5] [%] | DAT/SERT ratio from uptake inhibition potencies [1] | Times more potent than MDA at SERT release [2, 10] [fold] | Peak effect on dialysate 5-HT above baseline [3, 11] [fold] | Times more potent than MDA at DAT release [4] [fold] | Peak increase of dialysate dopamine above baseline [8] [fold] | Peak effect on ambulation above baseline (conscious male rats; [11]) [fold] | Times more potent than MDA at NET release [5] | SERT release %Emax [2] [%] | Times more potent than MDMA at SERT release [2, 10] | DAT release %Emax [4] [%] | Times more potent than MDMA at DAT release [4] | NET release %Emax [5] [%] | also measured
1 | CC(N)Cc1ccc2c(c1)OCO2 (racemic) [MDA, (±)-3,4-Methylenedioxyamphetamine HCl, reference compound] | 0.25 | 162 ± 28 | 109 | 106 ± 7 | 104 | at least 2 h | 47 ± 7 | 91 | – | – | – | – | – | – | – | – | – | – | – | – | Peak effect on dialysate 5-HT above baseline ([3]; 1 mg/kg i.v., first dose): 4.6 fold; Peak effect on dialysate 5-HT above baseline [3, 9]: 11.2 fold; Fold less potent than 5-APB and 6-APB at increasing dialysate 5-HT ([3]; in vivo microdialysis, i.v.): 3 fold; Effect on locomotion vs saline (post hoc analysis) (conscious male rats; 1 mg/kg i.v., first dose): did not significantly increase locomotion; Peak effect on ambulation above baseline (conscious male rats; [9]): 30 fold; Ambulation above baseline at the 120 min point (conscious male rats; 60 min after 3 mg/kg i.v.): about 18 fold
2 | CNC(C)Cc1ccc2c(c1)OCO2 (racemic) [MDMA, (±)-3,4-methylenedioxymethamphetamine HCl, reference compound] | 0.12 | 85 ± 16 | 104 | 120 ± 8 | 101 | – | 90 ± 13 | 99 | – | – | – | – | – | – | – | – | – | – | – | – | –
3 | CC(N)Cc1ccc2occc2c1 (stereo not shown) [5-APB, 1-(1-Benzofuran-5-yl)propan-2-amine] | – | 19 ± 2 | 104 | 31 ± 3 | 103 | at least 2 h | 21 ± 4 | 103 | 0.05 | 8.5 | 17.7 | 3.4 | 6.7 | 21 | 2–3 times | – | – | – | – | – | Times more potent than 5-MAPB at SERT release [2, 10]: 3.4 times; Increase in dialysate 5-HT ([6]; oral 0.08 mmol/kg (~17 mg/kg), corpus striatum, male CD-1 mice): 23 fold; Time the rise in extracellular 5-HT was maintained post-injection ([6]; oral 0.08 mmol/kg, mice): up to 3 h; Increase of dialysate 5-HT ([3]; 20 min after 0.3 mg/kg i.v.): 5.7 fold; Dialysate 5-HT above baseline at the 120 min point ([3]; 120 min point, 60 min after 1.0 mg/kg i.v.): 11.3 fold; ED50 for increase of forward locomotion (mice; i.p.): 3.27 mg/kg; Potency to stimulate activity, fold greater than that of MDMA (mice; Gatch et al. 2019): at least 3 fold; Increase in dialysate dopamine [7]: 8 fold; Effect on dialysate dopamine vs saline (post hoc test) ([8]; 0.3 mg/kg i.v.): failed to significantly increase dopamine levels; ED50 to substitute for the MDMA stimulus cue (rats; i.p.): 0.27 mg/kg; Substitution for the discriminative stimulus effects of MDMA (rats): fully substitutes; Ambulation above baseline at the 120 min point (conscious male rats; 60 min after 1.0 mg/kg i.v.): 14.0 fold
4 | CNC(C)Cc1ccc2occc2c1 (stereo not shown) [5-MAPB] | – | – | – | – | – | – | – | – | – | – | – | – | – | – | – | 103 | up to 2.5 times | 103 | at least 3 times | 99 | Times more potent than MDMA at NET release [5]: ≥ 3.75 times
5 | CC(N)Cc1ccc2ccoc2c1 (stereo not shown) [6-APB, 1-(1-benzofuran-6-yl)propan-2-amine] | – | 36 ± 5 | 100 | 10 ± 1 | 101 | at least 2 h | 14 ± 2 | 98 | 0.29 | 4.5 | 16 | 10 | 8.4 | 24 | 2–3 times | – | – | – | – | – | Increase of dialysate dopamine ([8]; 20 min after 0.3 mg/kg i.v.): 2.6 fold; Increase of dialysate dopamine ([8]; 40 min after 0.3 mg/kg i.v.): 3.3 fold; Effect on locomotion vs saline (post hoc analysis) (conscious male rats; 0.3 mg/kg i.v.): failed to result in significant increases in locomotion
6 | CNC(C)Cc1ccc2ccoc2c1 (stereo not shown) [6-MAPB] | – | – | – | – | – | – | – | – | – | – | – | – | – | – | – | 106 | up to 2.5 times | 106 | at least 3 times | 100 | Times more potent than MDMA at NET release [5]: ≥ 3.75 times
